# In PubChem BioAssay AID651572 (The Scripps Research Institute Molecular Screening Center, 2012):
# In all, about 360,000 compounds went through this assay and about 950 (0.26%) were called active. This excerpt belongs to a sample that is enriched for actives. Values without a mark were called inactive.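 Rule for the calls: active = inhibition above a per-plate limit, mean inhibition of low control wells plus 3 SD (cut at about 25% in these data); inactive = the rest.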
# Target: ADP-ribosylation factor GTPase-activating protein 1 (Rattus norvegicus) (UniProt Q62848)
# Test: blockers of ARFGAP1-stimulated ARF1 GTP hydrolysis – biochemical, fluorescence polarization, GDP tracer, primary screen (AID 651572);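 note: 0% = DMSO wells with enzyme and 100% = wells lacking Arfgap1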
# Settings: GDP FP detection, at 16.5 µM, active compounds read high
# In short: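 Material: rat Arfgap1 GAP domain (His6, aa 1-136), purified enzyme. Also added: human ARF1(Δ1-17)-GTP substrate. Compound dosing: 16.5 µM single point, 1.26% DMSO. Timing: enzyme reaction 120 min at 25 °C after 20 min preincubation. Signal: GDP detection by fluorescence polarization. Read-out basis: percent inhibition of GAP-stimulated GDP formation, scaled between DMSO and no-Arfgap1 medians.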
# Chain of ADP-ribosylation factor GTPase-activating protein 1 (Rattus norvegicus) (Q62848 1-136 limits assumed): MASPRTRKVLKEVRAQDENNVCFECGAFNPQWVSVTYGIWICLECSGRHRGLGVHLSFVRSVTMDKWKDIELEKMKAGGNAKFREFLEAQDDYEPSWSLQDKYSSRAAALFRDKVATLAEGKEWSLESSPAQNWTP
row,SMILES,inhibition
1,C[C@H](O)[C@@H]1C(=O)N2CCc3c([nH]c4c(-c5ccc6c(c5)OCO6)cccc34)[C@@H]2C[C@@H]1N(C)C(=O)c1ccco1,1.71%
2,COc1ccc(S(=O)(=O)Nc2ccc3c(c2)C(=O)N([C@H](C)CO)C[C@H](C)[C@@H](CN(C)C)OCCCC[C@H](C)O3)cc1,1.2%
3,COCCCNC(=O)C[C@H]1C[C@@]2(C(=O)OC)C(=C[C@H](C(C)(C)C)O[C@@H]2C)N(Cc2ccc3c(c2)OCO3)C1=O,2.5%
4,COc1cc(C2C(C(=O)c3ccco3)=C(O)C(=O)N2c2cc(C)on2)ccc1OCc1ccccc1 (configuration not stated),-0.46%
5,CC1(C)Cc2nc3sc4c(SCC(=O)NC(c5ccccc5)c5ccccc5)ncnc4c3cc2CO1,-6.88%
6,COc1ccc(-c2csc(Nc3ccc(O)cc3)n2)cc1,24.8% (active)
7,CC(C)CNc1cccc2c1S(=O)(=O)N[C@H](CC(C)C)CO2,2.08%
8,COC(=O)N1Cc2ccnnc2CC1c1ccccc1Br (configuration not stated),0.38%
9,Cc1noc(C)c1NC(=O)Nc1ccc2c(c1)C(=O)N([C@H](C)CO)C[C@H](C)[C@H](CN(C)Cc1ccncc1)OCCCC[C@@H](C)O2,7.37%
10,COc1ccccc1OCc1nnc(SCC(N)=O)n1-c1ccccc1,3.32%
11,CCCCCCCCN1C(=O)[C@@H](CC(=O)N2CCN(C(=O)OCC)CC2)C[C@@]2(C(=O)OC)C1=C[C@H](C1CCCC1)O[C@@H]2C,-12.9%
12,CC1CCc2[nH]c3ccc(C(=O)N(C)CC(=O)Nc4cccc(F)c4)cc3c2C1 (configuration not stated),28% (active)
13,Nc1ncnc2c1ncn2[C@@H]1O[C@H](C(=O)N[C@@H](CCc2ccccc2)C(=O)NCC(=O)N2CCOCC2)[C@@H](O)[C@H]1O,-17.3%
14,COc1ccc(-c2cc3nc(NCCOc4ccccc4)ccn3n2)cc1,22.7%
15,COc1ccc(Cl)cc1NC(=O)Cn1nc(-c2ccc(C)cc2)n(C)c1=S,41.6% (active)
16,O=C(O)CSCc1ccc(C(=O)O)o1,25.2% (active)
17,COc1ccc(CNC(=O)C2CCN(C(=O)c3ccco3)CC2)cc1,9.83%
18,O=C(N[C@H](C(=O)N1CCC[C@H]1C(=O)NCCc1ccccc1Cl)c1ccccc1)c1ccccc1,0.74%
19,Clc1cccc2c1C1CC2CCN1Cc1ccccc1 (configuration not stated),1.92%
20,O=C(O)c1ccc(S(=O)(=O)N2CCOCC2)o1,-3.82%
21,COCc1[nH]nc2c1C(c1ccccc1)N(c1ccccc1)C2=O (configuration not stated),8.17%
22,Cc1ccc2nc(SCC(=O)N3CCN(c4ccccc4)CC3)nc(=O)n2c1,22.7%
23,Cc1ccc(-n2ncc3c(=O)n(-c4ccc(C)c(C)c4)c(-c4ccco4)nc32)cc1,-1.3%

row,SMILES,inhibition
1,COC(=O)[C@H](CC(C)C)NS(=O)(=O)c1c(F)cccc1F,4.12%
2,Cc1cc(OC(=O)NCCc2ccc(F)cc2)ccc1F,17%
3,COC(=O)[C@]12C[C@H](CC(=O)N3CCN(C(=O)C4CC4)CC3)C(=O)N(Cc3ccc4c(c3)OCO4)C1=C[C@H](C(C)(C)C)O[C@@H]2C,11.2%
4,C[C@@H]1CN([C@H](C)CO)C(=O)CCCn2cc(nn2)CO[C@H]1CN(C)C(=O)Nc1ccc(N2CCCCC2)cc1,-7.3%
5,O=C(NCc1ccccc1)[C@@H]1CCCN1C(=O)[C@@H](NS(=O)(=O)c1ccc(F)cc1F)C1CCCCC1,2.51%
6,Cc1[nH]nc2c1C(c1ccc(Br)cc1)NC2=O (configuration not stated),2.74%
7,CCc1c(-c2ccccc2OC)ncn1CCc1ccccc1OC,2.34%
8,C=CCN=C1NC(c2ccccc2)C(C(=O)OC)=C(C)N1Cc1ccc(C(F)(F)F)cc1 (configuration not stated),7.52%
9,CCOC(=O)N1CCN(C(=O)C[C@H]2C[C@@]3(C(=O)OC)C(=C[C@H](C4CCCC4)O[C@@H]3C)N(Cc3ccccc3)C2=O)CC1,-0.91%
10,COC(=O)C1=C(C)N(Cc2ccc(C(F)(F)F)cc2)C(=NCc2ccccc2)NC1c1ccccc1C(F)(F)F (configuration not stated),9.08%
11,O=C(NCc1ccccc1)c1ccc(CNc2c(N3CCCC3)c(=O)c2=O)cc1,-4.58%
12,Nc1ccc(S(=O)(=O)Nc2nccc(/C=C/c3ccc(Br)s3)n2)cc1,33.6% (active)
13,CCNS(=O)(=O)c1ccc(NC(=O)Nc2cccc(C(F)(F)F)c2)cc1,28.9% (active)
14,C[C@@H](CN1C2=NC[C@@H](Cc3ccccc3)N2C[C@H]1Cc1ccc(O)cc1)NC(=O)CCC1CCCCC1,6.99%
15,COc1ccc(NC(=S)NCc2cccs2)c(OC)c1,7.24%
16,COc1cccc(CNc2ncc(-c3ccccc3)n2C)c1,-4.8%
17,CCNS(=O)(=O)c1ccc(NC(=O)c2cncc(Br)c2)cc1,-3.5%
18,COc1ccccc1OCC(=O)OCn1c(SC)nnc(C)c1=O,25.6% (active)
19,COC(=O)[C@]12C[C@H](CC(=O)NCCC(C)C)C(=O)N(CCc3ccc(OC)c(OC)c3)C1=C[C@H](C(C)(C)C)O[C@@H]2C,6.73%
20,COC(=O)C1=C(C)N(Cc2ccccc2C(F)(F)F)C(=NCc2ccc(OC)cc2)NC1c1cccc(C(F)(F)F)c1 (configuration not stated),10.9%
21,CC(C)CCSc1ncnc2c1oc1nc3c(cc12)COC(C)(C)C3,28.1% (active)
22,Cc1ccc2nc(N3C(=O)C(O)=C(C(=O)c4ccco4)C3c3cccc(O)c3)sc2c1 (configuration not stated),28.5% (active)
23,O=C(/C=C/c1cn(-c2ccccc2)nc1-c1ccc2c(c1)OCCO2)NCCCN1CCOCC1,25.8% (active)

row,SMILES,inhibition
1,COc1ccc(CC(N)c2csc(NC(=O)Nc3ccc(C(C)C)cc3)n2)cc1 (configuration not stated),16%
2,COC(=O)C1=C(C)N(Cc2cccc(C(F)(F)F)c2)C(=NCc2cccc(C(F)(F)F)c2)NC1c1ccccc1C(F)(F)F (configuration not stated),18.5%
3,CCOC(=O)CNC(=O)N(C)[C@H]1C[C@H]2c3[nH]c4c(-c5ccc6c(c5)OCO6)cccc4c3CCN2C(=O)[C@H]1[C@H](C)O,-1.05%
4,C=CCSc1nnc(N2C(=O)C(O)=C(C(=O)c3ccco3)C2c2ccc(F)cc2)s1 (configuration not stated),-2.87%
5,CC[C@H](C)[C@H]1CNC(=O)C(=O)N1CC1CCN(CCc2ccc(OC)c(OC)c2)CC1,4.8%
6,CN[C@H]1C[C@H]2c3[nH]c4c(-c5ccccc5)cccc4c3CCN2C(=O)[C@H]1[C@H](C)O,6.11%
7,O=C(N[C@H](Cc1ccccc1)C(=O)N1CCCN(Cc2cccs2)CC1)[C@H]1O[C@@H](n2ccc(=O)[nH]c2=O)[C@H](O)[C@@H]1O,17.7%
8,O=S(=O)(c1cccs1)N1CCCc2nc(-c3ccc(Br)cc3)ccc21,-3.29%
9,Fc1ccc(-c2ccc(-c3nn4c(-c5ccco5)nnc4s3)o2)cc1,3.63%
10,C#CCN([C@@H](C)C(=O)OCC)S(=O)(=O)c1ccc(Br)cc1F,-5.91%
11,COC(=O)[C@]1(Cc2ccccc2)NC=C(C(=O)c2ccccc2)[C@@H]1c1cccc(OC)c1,1.68%
12,O=C(NCCCN1CCOCC1)c1cnn2c(-c3ccccc3)cc(-c3ccccc3)nc12,-2.5%
13,COc1ccccc1C(=O)N1O[C@]23C=C[C@]14C[C@@H](O)CC[C@]4(C)C2CC[C@]1(C)[C@@H]([C@H](C)/C=C/[C@H](C)C(C)C)CC[C@H]13 (some centres not stated),-2.43%
14,CCCCCCCCN1C(=O)[C@@H](CC(=O)NCCCC)C[C@@]2(C(=O)OC)C1=C[C@H](C(C)(C)C)O[C@@H]2C,3.82%
15,COc1ccccc1OCC(=O)OCc1cc(-c2ccco2)on1,-14.7%
16,CSc1ccc(Oc2cccc3c2S(=O)(=O)N([C@H](C)c2ccccc2)C[C@@H](COCc2ccccc2)O3)cc1C,-6.49%
17,OC(COc1ccc(CN2CCSCC2)cc1)CN1CCCCC1 (configuration not stated),-6.07%
18,Nc1[nH]c(C(=O)c2ccccc2)c(-c2ccc(Cl)cc2Cl)c1C(=O)c1ccccc1,-3.18%
19,O=C(O)c1ccc(COc2c(F)c(F)cc(F)c2F)o1,5.24%
20,CC1CCN(C(=O)c2ncn3c2C(=O)N[C@@H](C)C3)CC1,5.31%
21,Cc1cc(Br)cn2c(Cc3ccccc3C(F)(F)F)c(-c3ccc(C#N)cc3)nc12,-8.18%
22,OC(COc1cccc(OCC(O)CN2CCCC2)c1)CN1CCCC1 (configuration not stated),28.2% (active)
23,CN1C(=O)C2CC(O)C(SC3CC4C(=O)N(C)C(=O)C4CC3O)CC2C1=O (configuration not stated),-0.39%

row,SMILES,inhibition
1,Cc1cc(NCCc2c[nH]c3ccccc23)ccc1Oc1cccnc1,4.98%
2,COC(=O)c1cc2c(c3c4ccccc4n(S(=O)(=O)c4cccc(C)c4)c13)C(=O)N(Cc1ccccc1)C2,46.8% (active)
3,COc1ccccc1Cc1c(-c2ccc(F)cc2)nc2ccc(C)cn12,4.94%
4,CC(=O)c1ccc(S(=O)(=O)NCC2CCN(C(=O)C(=O)c3cccs3)CC2)cc1,0.05%
5,COc1ccc(-n2nc3c(N4CCC(C(=O)NCc5ccccc5)CC4)nnc(C)c3c2C)cc1,26.9% (active)
6,O=C(O)Cn1cnc2c(NCc3ccccc3)ncnc21,-10.7%
7,CCCCOCC1CN(CCCC)S(=O)(=O)c2c(Oc3ccc(F)cc3)cccc2O1 (configuration not stated),-16.2%
8,COc1ccc(-c2ccccc2C2Cc3nnccc3CN2C(=O)Nc2ccccc2)cc1 (configuration not stated),0.85%
9,C#CCNC(=O)C1=C[C@@H](c2ccccc2)[C@H](CCCO)[C@@H](OCC)O1,0.84%
10,O=S1(=O)c2c(cccc2N2CCCCC2)O[C@H](COCc2ccccc2)CN1C1CC1,0.4%
11,COc1ccc(CNC(=O)C(C)NCc2ccccc2Cl)cc1 (configuration not stated),-1.63%
12,Cc1cc(N2CCN(C(=O)OC(C)(C)C)C[C@H]2C)ccc1N1CCN(Cc2ccccc2)[C@H](C)C1,1.76%
13,O=C(NC1CCCCC1)c1ccc(CNc2c(N3CCOCC3)c(=O)c2=O)cc1,26.4% (active)
14,CC(=O)C1=C(C)N(Cc2ccccc2)C(=S)NC1c1cccc(Br)c1 (configuration not stated),20.9%
15,c1ccc(-c2cc(-c3nnc4sc(-c5ccccn5)nn34)[nH]n2)cc1,37.4% (active)
16,Cc1ccc(N)cc1CN1CCN(c2ncc(Cc3ccccc3)cn2)CC1,-5.78%
17,COc1ccc(NC(=O)c2cn(-c3ccccc3)nc2SC)cc1,25.1% (active)
18,O=C(CN1CCN(c2ccccn2)CC1)NCc1cccs1,19.2%
19,Cc1ccc(C)c(CN2CCC(CNC(=O)C3CCCN(c4ncnc5c4nc4n5CCCCC4)C3)CC2)c1 (configuration not stated),1.05%
20,CC(C)[C@H]1COCCS(=O)(=O)N1Cc1ccccc1-c1cccc2c1sc1ccccc12,-9.36%
21,Cc1ccc(NC(=O)N2c3ccccc3SC2c2ccco2)c(C)c1 (configuration not stated),-11.2%
22,COC(=O)Cc1nnn2c1[C@H](C)[C@@H](OC)c1cc(Br)ccc1-2,-3.05%
23,COC(=O)[C@]12C[C@H](CC(=O)NCc3cccc(C(F)(F)F)c3)C(=O)N(Cc3ccc4c(c3)OCO4)C1=C[C@H](COCc1ccccc1)O[C@@H]2C,5.08%
